Activity calls are given as the source filed them. The rule behind the calls is not given here.
Experiments:
[1] = Cytostatic activity against human CEM-DNR-bulk cells after 72 hrs by MTT assay; assay type: functional, cell-based
Method in brief: (§1)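 IC50 is the concentration that cuts cell growth by 50%, read by quantitative metabolic MTT staining after a 3-day treatment. The resistant sublines were made by raising the concentration of the cytotoxic drug step by step. CEM-DNR-bulk (daunorubicin-selected) stably overexpresses mrp-1. K562-TAX (paclitaxel-selected) expresses only mdr-1. HCT116p53−/− carries null p53 alleles. BJ and MRC-5 are nonmalignant fibroblasts.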

[2] = tested on: Pseudomonas aeruginosa; test: Antibacterial activity against Pseudomonas aeruginosa CCM 3955 after 24 hrs; assay type: functional, organism-based
[3] = tested on: Enterococcus faecalis; test: Antibacterial activity against Enterococcus faecalis CCM 4224 after 24 hrs; assay type: functional, organism-based
[4] = tested on: Escherichia coli; test: Antibacterial activity against multi-resistant Escherichia coli C/16702 after 24 hrs; assay type: functional, organism-based
[5] = tested on: MRC5; test: Cytostatic activity against human MRC5 cells after 72 hrs by MTT assay; assay type: ADME, cell-based; conditions: MRC5, 72 h; method in brief: as §1
[6] = tested on: K562; test: Cytostatic activity against human K562 cells after 72 hrs by MTT assay; assay type: functional, cell-based; conditions: K562, 72 h; method in brief: as §1
[7] = tested on: Candida parapsilosis; test: Antifungal activity against Candida parapsilosis after 48 hrs; assay type: functional, organism-based
[8] = Antiproliferative activity against human HeLaS3 cells after 72 hrs by XTT assay; assay type: functional, cell-based; conditions: HeLa S3, 72 h
Method in brief: (§2)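 Antiproliferative test on HL-60 promyelocytic leukemia and HeLa S3 cervical carcinoma cells growing in liquid suspension.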

[9] = tested on: Candida tropicalis; test: Antifungal activity against Candida tropicalis after 48 hrs; assay type: functional, organism-based
[10] = tested on: Staphylococcus haemolyticus; test: Antibacterial activity against methicillin-resistant Staphylococcus haemolyticus A/16568 after 24 hrs; assay type: functional, organism-based
[11] = Cytotoxicity against human HuH7 cells infected with Hepatitis C virus subtype 2a; assay type: cell-based, Huh-7
[12] = tested on: A549; test: Cytostatic activity against human A549 cells after 72 hrs by MTT assay; assay type: functional, cell-based; conditions: A549, 72 h; method in brief: as §1
[13] = tested on: CCRF-CEM; test: Cytostatic activity against human CCRF-CEM cells after 72 hrs by MTT assay; assay type: functional, cell-based; method in brief: as §1
[14] = tested on: HCT-116; test: Cytostatic activity against human HCT116 cells after 72 hrs by MTT assay; assay type: functional, cell-based; conditions: HCT-116, 72 h; method in brief: as §1
[15] = tested on: Escherichia coli; test: Antibacterial activity against Escherichia coli CCM 3954 after 24 hrs; assay type: functional, organism-based
[16] = tested on: Staphylococcus aureus; test: Antibacterial activity against methicillin-resistant Staphylococcus aureus MRSA 4591 after 24 hrs; assay type: functional, organism-based
[17] = tested on: Hepatitis C virus; test: Antiviral activity against Hepatitis C virus subtype 1b infected in human HuH7 cells; assay type: functional, organism-based, Hepacivirus hominis; conditions: genotype 1b, Huh-7
[18] = Cytotoxicity against human HuH7 cells infected with Hepatitis C virus subtype 1b; assay type: cell-based, Huh-7
[19] = tested on: Hepatitis C virus; test: Antiviral activity against Hepatitis C virus subtype 2a infected in human HuH7 cells; assay type: functional, organism-based, Hepacivirus hominis; conditions: genotype 2a, Huh-7
[20] = tested on: HL-60; test: Antiproliferative activity against human HL60 cells after 72 hrs by XTT assay; assay type: functional, cell-based; conditions: HL-60, 72 h; method in brief: as §2
[21] = tested on: BJ; test: Cytostatic activity against human BJ cells after 72 hrs by MTT assay; assay type: ADME, cell-based; method in brief: as §1
[22] = tested on: Candida albicans; test: Antifungal activity against Candida albicans after 48 hrs; assay type: functional, organism-based
[23] = tested on: Pseudomonas aeruginosa; test: Antibacterial activity against multi-resistant Pseudomonas aeruginosa A/16575 after 24 hrs; assay type: functional, organism-based
[24] = tested on: Staphylococcus aureus; test: Antibacterial activity against Staphylococcus aureus CCM 3953 after 24 hrs; assay type: functional, organism-based
[25] = tested on: HepG2; test: Antiproliferative activity against human HepG2 cells after 72 hrs by XTT assay; assay type: functional, cell-based; conditions: HepG2, 72 h
[26] = tested on: HCT-116; test: Cytostatic activity against p53-deficient human HCT116 cells after 72 hrs by MTT assay; assay type: functional, cell-based; conditions: HCT-116, 72 h; method in brief: as §1
[27] = tested on: Pichia kudriavzevii; test: Antifungal activity against Candida crusei after 48 hrs; assay type: functional, organism-based
[28] = tested on: K562; test: Cytostatic activity against paclitaxel-resistant human K562 cells after 72 hrs by MTT assay; assay type: functional, cell-based; conditions: K562, 72 h; method in brief: as §1

SMILES	IC50 [1]	Activity [2]	Activity [3]	Activity [4]	IC50 [5]	IC50 [6]	Activity [7]	IC50 [8]	Activity [9]	Activity [10]	CC50 [11]	IC50 [12]	IC50 [13]	IC50 [14]	Activity [15]	Activity [16]	EC50 [17]	CC50 [18]	EC50 [19]	IC50 [20]	further results
CN(C)c1ncnc2c1c(-c1cc3ccccc3o1)cn2[C@@H]1O[C@H](CO)[C@@H](O)[C@H]1O	> 20 µM	inactive	inactive	inactive	> 100 µM	> 20 µM	inactive	> 20 µM	inactive	inactive	> 44 µM	> 20 µM	> 20 µM	> 20 µM	inactive	inactive	19.2 µM	> 44 µM	> 44 µM	> 20 µM	IC50 [21]: > 100 µM; Activity [22]: inactive; Activity [23]: inactive; Activity [24]: inactive; IC50 [25]: > 20 µM; IC50 [26]: > 20 µM; Activity [27]: inactive; IC50 [28]: > 20 µM
CNc1ncnc2c1c(-c1ccccc1)cn2[C@@H]1O[C@H](CO)[C@@H](O)[C@H]1O	> 20 µM	inactive	inactive	inactive	> 100 µM	> 20 µM	inactive	> 20 µM	inactive	inactive	> 44 µM	> 20 µM	> 20 µM	> 20 µM	inactive	inactive	> 44 µM	> 44 µM	> 44 µM	> 20 µM	IC50 [21]: > 100 µM; Activity [22]: inactive; Activity [23]: inactive; Activity [24]: inactive; IC50 [25]: > 20 µM; IC50 [26]: > 100 µM; Activity [27]: inactive; IC50 [28]: > 20 µM
Cc1ncnc2c1c(-c1cc3ccccc3o1)cn2[C@@H]1O[C@H](CO)[C@@H](O)[C@H]1O	> 20 µM	inactive	inactive	inactive	84.4 µM	19.5 µM	inactive	> 20 µM	inactive	inactive	> 44 µM	> 20 µM	17.3 µM	> 20 µM	inactive	inactive	6.76 µM	> 44 µM	40.2 µM	> 20 µM	IC50 [21]: 93.9 µM; Activity [22]: inactive; Activity [23]: inactive; Activity [24]: inactive; IC50 [25]: > 20 µM; IC50 [26]: > 20 µM; Activity [27]: inactive; IC50 [28]: > 20 µM
Nc1nc(N)c2c(-c3ccsc3)cn([C@@H]3O[C@H](CO)[C@@H](O)[C@H]3O)c2n1	> 20 µM	inactive	inactive	inactive	> 100 µM	> 20 µM	inactive	> 20 µM	inactive	inactive	> 44 µM	> 100 µM	> 20 µM	> 20 µM	inactive	inactive	> 44 µM	> 44 µM	> 44 µM	> 20 µM	IC50 [21]: > 100 µM; Activity [22]: inactive; Activity [23]: inactive; Activity [24]: inactive; IC50 [25]: > 20 µM; IC50 [26]: > 20 µM; Activity [27]: inactive; IC50 [28]: > 20 µM
C#Cc1cn([C@@H]2O[C@H](CO)[C@@H](O)[C@H]2O)c2ncnc(NC)c12	18.5 µM	inactive	inactive	inactive	> 100 µM	> 20 µM	inactive	> 20 µM	inactive	inactive	> 44 µM	> 20 µM	> 20 µM	> 20 µM	inactive	inactive	0.35 µM	> 44 µM	> 44 µM	9.06 µM	IC50 [21]: 86 µM; Activity [22]: inactive; Activity [23]: inactive; Activity [24]: inactive; IC50 [25]: > 15 µM; IC50 [26]: > 20 µM; Activity [27]: inactive; IC50 [28]: 1.38 µM
Cc1ncnc2c1ccn2[C@@H]1O[C@H](CO)[C@@H](O)[C@H]1O	0.05 µM	inactive	inactive	inactive	0.09 µM	0.01 µM	inactive	0.02 µM	inactive	inactive	0.12 µM	0.03 µM	0.01 µM	0.03 µM	inactive	inactive	0.02 µM	0.23 µM	0.02 µM	0.02 µM	IC50 [21]: 0.07 µM; Activity [22]: inactive; Activity [23]: inactive; Activity [24]: inactive; IC50 [25]: 0.06 µM; IC50 [26]: 0.06 µM; Activity [27]: inactive; IC50 [28]: 0.05 µM
Cc1ncnc2c1c(-c1ccsc1)cn2[C@@H]1O[C@H](CO)[C@@H](O)[C@H]1O	8.56 µM	inactive	inactive	inactive	> 100 µM	0.32 µM	inactive	14.3 µM	inactive	inactive	> 44 µM	> 20 µM	11.2 µM	0.46 µM	inactive	inactive	4.47 µM	> 44 µM	> 44 µM	0.35 µM	IC50 [21]: 96.9 µM; Activity [22]: inactive; Activity [23]: inactive; Activity [24]: inactive; IC50 [25]: 4.72 µM; IC50 [26]: 1.43 µM; Activity [27]: inactive; IC50 [28]: 5.55 µM
CNc1ncnc2c1c(I)cn2[C@@H]1O[C@H](CO)[C@@H](O)[C@H]1O	> 20 µM	inactive	inactive	inactive	> 100 µM	> 100 µM	inactive	> 20 µM	inactive	inactive	> 44 µM	> 100 µM	> 100 µM	> 100 µM	inactive	inactive	> 44 µM	> 44 µM	> 44 µM	> 20 µM	IC50 [21]: > 100 µM; Activity [22]: inactive; Activity [23]: inactive; Activity [24]: inactive; IC50 [25]: > 20 µM; IC50 [26]: > 100 µM; Activity [27]: inactive; IC50 [28]: > 20 µM
CSc1ncnc2c1c(I)cn2[C@@H]1O[C@H](CO)[C@@H](O)[C@H]1O	> 20 µM	inactive	inactive	inactive	> 100 µM	10.5 µM	inactive	0.25 µM	inactive	inactive	> 44 µM	> 20 µM	> 20 µM	> 20 µM	inactive	inactive	19.2 µM	> 44 µM	> 44 µM	0.05 µM	IC50 [21]: 86.1 µM; Activity [22]: inactive; Activity [23]: inactive; Activity [24]: inactive; IC50 [25]: > 20 µM; IC50 [26]: > 20 µM; Activity [27]: inactive; IC50 [28]: 7.73 µM

— ChEMBL document CHEMBL3124843, “Synthesis, cytostatic, antimicrobial, and anti-HCV activity of 6-substituted 7-(het)aryl-7-deazapurine ribonucleosides” (J Med Chem, 2014)
